# Test results: ChEMBL document CHEMBL3792386, “Design, Synthesis, and Biological Evaluation of Novel Selenium (Se-NSAID) Molecules as Anticancer Agents” (J Med Chem, 2016)
# The source made the active and inactive calls. The rule behind the calls is not given here.
# How the values were obtained:
# [1] = test system: UACC-903; assay: Antiproliferative activity against human UACC-903 cells assessed as reduction in cell viability after 48 hrs by MTT assay; type: functional, cell-based; conditions: UACC-903, 48 h
# How it was run: (§1)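 3000 cells/well incubated in triplicate with serial concentrations of compound for 24, 48 or 72 h at 37 °C. MTT (5.0 mg/mL solution) added 3 h before the end. Formazan dissolved in DMSO, absorbance read at 570 and 630 nm. Viability normalised to vehicle control. IC50 from non-linear regression (variable slope), mean ± SD of triplicates.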
# [2] = Antiproliferative activity against human PANC1 cells assessed as reduction in cell viability after 48 hrs by MTT assay; type: functional, cell-based; conditions: PANC-1, 48 h; how it was run: as §1
# [3] = test system: UACC-903; assay: Antiproliferative activity against human UACC-903 cells assessed as reduction in cell viability after 72 hrs by MTT assay; type: functional, cell-based; conditions: UACC-903, 72 h; how it was run: as §1
# [4] = test system: HT-29; assay: Antiproliferative activity against human HT-29 cells assessed as reduction in cell viability after 48 hrs by MTT assay; type: functional, cell-based; conditions: HT-29, 48 h; how it was run: as §1
# [5] = test system: HT-29; assay: Antiproliferative activity against human HT-29 cells assessed as reduction in cell viability after 72 hrs by MTT assay; type: functional, cell-based; conditions: HT-29, 72 h; how it was run: as §1
# [6] = Antiproliferative activity against human PANC1 cells assessed as reduction in cell viability after 72 hrs by MTT assay; type: functional, cell-based; conditions: PANC-1, 72 h; how it was run: as §1
# [7] = test system: UACC-903; assay: Antiproliferative activity against human UACC-903 cells assessed as reduction in cell viability after 24 hrs by MTT assay; type: functional, cell-based; conditions: UACC-903, 24 h; how it was run: as §1
# [8] = test system: MDA-MB-231; assay: Antiproliferative activity against human MDA-MB-231 cells assessed as reduction in cell viability after 72 hrs by MTT assay; type: functional, cell-based; conditions: MDA-MB-231, 72 h; how it was run: as §1
# [9] = Antiproliferative activity against human PANC1 cells assessed as reduction in cell viability after 24 hrs by MTT assay; type: functional, cell-based; conditions: PANC-1, 24 h; how it was run: as §1
# [10] = test system: MDA-MB-231; assay: Antiproliferative activity against human MDA-MB-231 cells assessed as reduction in cell viability after 24 hrs by MTT assay; type: functional, cell-based; conditions: MDA-MB-231, 24 h; how it was run: as §1
# [11] = test system: MDA-MB-231; assay: Antiproliferative activity against human MDA-MB-231 cells assessed as reduction in cell viability after 48 hrs by MTT assay; type: functional, cell-based; conditions: MDA-MB-231, 48 h; how it was run: as §1
# [12] = test system: HT-29; assay: Antiproliferative activity against human HT-29 cells assessed as reduction in cell viability after 24 hrs by MTT assay; type: functional, cell-based; conditions: HT-29, 24 h; how it was run: as §1
# [13] = test system: HCT-116; assay: Cytotoxicity against human HCT116 cells assessed as reduction in cell viability after 48 hrs MTT assay; type: functional, cell-based
# How it was run: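 Cells (HCT116, nHDF in serum-free fibroblast medium with growth kit, or MEFs) exposed to increasing compound concentrations for 48 h at 37 °C. Viability read by MTT: 3000 cells/well, triplicate, MTT 3 h before end, formazan in DMSO, absorbance 570/630 nm. Mean ± SD.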
# [14] = test system: HCT-116; assay: Induction of cell death in human HCT116 cells at 1 mM after 24 hrs by ethidium bromide staining-based fluorescence microscopy; type: functional
# How it was run: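 HCT116 cells were exposed for 24 h with a DMSO vehicle comparison, then trypsinized and stained with calcein-AM (live, esterase activity) and ethidium homodimer-1 (dead, lost membrane integrity). Fluorescence microscopy was done at 20X, and the percentage of dead cells was calculated as mean ±SD.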
SMILES,IC50 [1] [µM],IC50 [2] [µM],IC50 [3] [µM],IC50 [4] [µM],IC50 [5] [µM],IC50 [6] [µM],IC50 [7] [µM],IC50 [8] [µM],IC50 [9] [µM],IC50 [10] [µM],IC50 [11] [µM],IC50 [12] [µM],Activity [13],Activity [14]
CC(=O)Oc1ccccc1C(=O)NCCSC#N,> 50,17.7,> 50,> 50,> 50,8.7,> 50,> 50,> 50,> 50,> 50,> 50,,
CC(=O)Oc1ccccc1C(=O)[Se]CC[Se]C(=O)c1ccccc1OC(C)=O,3.6,13.5,3,3.5,5.5,3.4,17.2,7.6,33.4,18.6,11,18.6,,
C[Se]CC(NC(=O)c1ccccc1OC(C)=O)C(=O)O (stereo not given),> 50,26.1,> 50,> 50,> 50,27.6,> 50,> 50,> 50,> 50,> 50,> 50,,
CC(=O)Oc1ccccc1C(=O)OCC[Se]C#N,14.5,36.1,17.6,30.9,20.2,15.1,33.9,34.3,38.7,> 50,23.8,10.2,,
CC(=O)Oc1ccccc1C(=O)[Se]CC[Se]C#N,15.8,18.9,12.7,27.5,17.7,9.6,> 50,18.6,> 50,> 50,34.2,> 50,,
CC(C)Cc1ccc(C(C)C(=O)O)cc1 (stereo not given) [IBUPROFEN],> 50,> 50,> 50,> 50,> 50,> 50,> 50,> 50,> 50,> 50,> 50,> 50,,
COc1ccc2cc([C@H](C)C(=O)O)ccc2c1 [NAPROXEN],> 50,> 50,> 50,> 50,> 50,> 50,> 50,> 50,> 50,> 50,> 50,> 50,,
CC(=O)Oc1ccccc1C(=O)[Se]CCBr,19.4,> 50,10.2,27.7,19.3,> 50,22.7,8.7,39.3,23.7,18.7,28.5,,
O=c1[nH]cc(F)c(=O)[nH]1,,,,,,,,,,,,,Active,
COc1ccc2cc([C@H](C)C(=O)NCC[Se]C#N)ccc2c1,> 50,> 50,> 50,> 50,> 50,> 50,> 50,> 50,> 50,> 50,> 50,> 50,,
CC(C)Cc1ccc(C(C)C(=O)NCC[Se]C#N)cc1 (stereo not given),> 50,> 50,> 50,> 50,> 50,> 50,> 50,> 50,> 50,> 50,> 50,> 50,,
CC(=O)Oc1ccccc1C(=O)O [ASPIRIN],> 50,> 50,> 50,> 50,> 50,> 50,> 50,> 50,> 50,> 50,> 50,> 50,Active,inactive
